From PubChem BioAssay
In the library only some 4.2% were active in any assay of this set; here they are far more common.
CTSL1 counter: blocks F. hepatica cathepsin L1 in PFM18AAP counter-screen; recombinant F. hepatica cathepsin L1, Z-Leu-Arg-MCA fluorescence; inhibition, % at 5.96 µM; 300,000 tested, 0.49% active; AID 1906;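 active = inhibition above the mean of all tested compounds plus 3 SD, set per screening campaign, cut at about 17% in these data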
FXN GAA850 act: activators of GAA850 frataxin (FXN) promoter; 360,000 tested, 0.56% active; activation, % at 6 µM; HEK293 lucGAA850 FXN promoter luciferase reporter, 24 h; percent of 10 µM SAHA response;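 active = activation above the average of all compounds screened plus 3 SD, cutoff fixed separately per campaign, cut at about 7.5% in these data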
AHR act: activates the human aryl hydrocarbon receptor. 320,000 tested, 2.5% active. P35869. AID 2796. AHR-responsive luciferase reporter cells, luminescence. activation, % at 5 µM; in the data active = activation above about 47%
Target sequence (P35869 whole entry, looked up): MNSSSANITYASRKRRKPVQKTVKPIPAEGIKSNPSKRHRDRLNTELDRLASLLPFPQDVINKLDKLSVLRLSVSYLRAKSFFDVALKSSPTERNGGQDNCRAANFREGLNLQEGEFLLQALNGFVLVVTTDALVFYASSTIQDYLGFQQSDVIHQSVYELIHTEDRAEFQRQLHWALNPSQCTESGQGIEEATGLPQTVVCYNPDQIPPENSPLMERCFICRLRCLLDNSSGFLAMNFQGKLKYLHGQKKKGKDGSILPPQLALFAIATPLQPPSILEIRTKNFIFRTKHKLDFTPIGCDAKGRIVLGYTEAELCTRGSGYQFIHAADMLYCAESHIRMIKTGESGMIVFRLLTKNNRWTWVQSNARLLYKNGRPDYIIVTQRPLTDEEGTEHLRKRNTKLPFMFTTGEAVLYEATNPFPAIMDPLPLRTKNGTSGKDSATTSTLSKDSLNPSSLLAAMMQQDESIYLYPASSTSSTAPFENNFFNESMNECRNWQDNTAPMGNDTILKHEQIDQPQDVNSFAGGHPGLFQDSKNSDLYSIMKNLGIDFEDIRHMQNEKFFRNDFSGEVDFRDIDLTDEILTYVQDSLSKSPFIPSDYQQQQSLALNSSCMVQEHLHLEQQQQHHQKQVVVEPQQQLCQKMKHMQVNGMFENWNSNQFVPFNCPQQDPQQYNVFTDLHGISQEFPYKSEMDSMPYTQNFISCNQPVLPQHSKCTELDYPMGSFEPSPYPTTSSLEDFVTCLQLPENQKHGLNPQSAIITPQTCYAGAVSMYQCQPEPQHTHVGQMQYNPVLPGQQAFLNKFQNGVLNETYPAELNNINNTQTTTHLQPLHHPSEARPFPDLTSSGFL
SENP1 FRET inh: blocks the human SENP1 SUMO protease catalytic domain | Q9P0U3 | recombinant SENP1 catalytic domain, CyPet-SUMO1-YPet FRET cleavage | inhibition, % at 10 µM | 360,000 tested, 0.21% active;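 active = inhibition at least 30% at 10 µM, raw YFP signal under a set limit, fluorescence ratio 0.5 to 1.5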
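Controls: no-enzyme wells low, DMSO-plus-enzyme wells high control. Test system: human recombinant His6-tagged SENP1 catalytic domain enzyme. Reagent: SFCypet-SUMO1-SFYpet FRET protein substrate, 25 nM final. Doses: one dose per compound, 10 µM, 0.5% DMSO. Detection: FRET, CFP and YFP emission. Timing: 50 min reaction at room temperature.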
M18AAP inhibitor: blocks P. falciparum M18 aspartyl aminopeptidase. recombinant PfM18AAP, H-Glu-NHMec fluorogenic cleavage. inhibition, % at 7.35 µM. 290,000 tested, 1.2% active;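 active = inhibition above the campaign mean inhibition over all tested compounds plus 3 SD, cut at about 28% in these data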
HDAC3 inhib: inhibitors of human histone deacetylase 3. O15379. recombinant HDAC3, fluorogenic peptide/trypsin coupled, fluorescence. inhibition, % at 8.3 µM. 320,000 tested, 0.15% active; in the data active = inhibition above about 26%, passing the limit was not always enough; inconclusive = no clear call, values can overlap the other calls
Of the large screens only hits and unclear results are named; the others gave an inactive call.

OCCNc1nc(Nc2ccccc2)nc(Nc2ccccc2)n1	AHR act 48
COc1ccc(/C=N/NC(=S)Nc2ccccc2)cc1COc1ccc(Br)cc1	none
NC(=S)N/N=C/c1cccc(O)c1O	M18AAP inhibitor 40.0
COc1ccc(-c2ccc(SCc3ccccn3)nn2)cc1OC	HDAC3 inhib inconclusive
Cc1ccc(C(=O)NCC(=O)OC(C)C(=O)NC2CCCc3ccccc32)cc1 (stereo unspecified)	none (no result: M18AAP inhibitor)
CC(=O)Nc1cc(-c2ccoc2)cn2c(-c3ccccc3)cnc12	none (no result: CTSL1 counter, AHR act, M18AAP inhibitor, HDAC3 inhib)
Cc1cnc(C2OCCO2)c2cccc([N+](=O)[O-])c12	none (no result: CTSL1 counter, AHR act, M18AAP inhibitor, HDAC3 inhib)
Cc1csc2ncc(C(=O)NCc3ccccn3)c(=O)n12	AHR act 47
O=C(Nc1ccc(F)cc1)Nc1sccc1-c1nc2ccccc2s1	AHR act 60.5
O=C(COC(=O)CNC(=O)c1ccccc1)NCCc1ccccc1	none
COC(=O)c1c(NC(=O)c2nc3ccccc3s2)sc2c1CCN(C(C)=O)C2	none
Cc1nc2cc3nc(C(F)(F)F)[nH]c3cc2[nH]1	AHR act 50
Cc1nc(Cl)sc1C(=O)Nc1ccc(Cl)cc1	AHR act 93
CCn1c2ccccc2c2cc(N=C3SC(CC(=O)Nc4ccccc4OC)C(=O)N3CCOC)ccc21 (stereo unspecified)	AHR act 62.3
c1cncc(-c2nnc(SCc3nc4ccccc4[nH]3)o2)c1	AHR act 73 (no result: HDAC3 inhib)
CC1CCc2nc3ccc(S(=O)(=O)N4CCC(C(=O)NCc5ccccc5Cl)CC4)cc3c(C(=O)O)c2C1 (stereo unspecified)	none
O=C(Nc1ccc(C(=O)O)cc1)/C(=C\c1ccco1)NC(=O)c1ccccc1Cl	M18AAP inhibitor 29.9
Cn1c(C(C#N)/C(=N\S(=O)(=O)c2cccs2)c2ccccc2)nc2ccccc21 (stereo unspecified)	AHR act 79.2
O=C(NN=C1c2ccccc2-c2ccccc21)c1cccc(Br)c1	AHR act 56.1
CNC(=O)c1ccsc1NC(=O)CCS(=O)(=O)c1ccccc1	none
Nc1nc(Cl)nc2c1ncn2[C@@H]1O[C@H](CO)[C@@H](O)[C@H]1O	none
CCOC(=O)c1cc(-c2ccc(OC(F)F)cc2)nc2c1c(=O)[nH]c(=O)n2C	AHR act 61.2
CCOc1cc(C(c2c(C)[nH][nH]c2=O)c2c(C)[nH][nH]c2=O)ccc1O	M18AAP inhibitor 30
Cc1ccc(C2C(C#N)=C(N)SC(N)=C2C#N)cc1	M18AAP inhibitor 42.4 (no result: CTSL1 counter, AHR act, HDAC3 inhib)
Cc1cc(F)cc(-c2cc(C(=O)NCC3CCCCC3)[nH]n2)c1	none (no result: CTSL1 counter, AHR act, M18AAP inhibitor, HDAC3 inhib)
COc1ccccc1Nc1nc(N)nc(CSc2nc(C)cc(C)n2)n1	none
CCOC(=O)Nc1ccc2c(CNC(C)c3ccccc3OC)cc(=O)oc2c1 (stereo unspecified)	none
COc1ccc(/C=N/NC(=S)Nc2cccc(C(=O)O)c2)cc1	M18AAP inhibitor 30
COc1cc(/C=C2\N=C(C)OC2=O)cc(OC)c1OC	HDAC3 inhib 36.1
C#CCOCCOCCOCCNc1nc(N2CCN(C(=O)[C@H]([C@@H](C)CC)n3cc([C@@H](N)Cc4ccc(O)cc4)nn3)CC2)nc(N2CCN(C(=O)[C@H](Cc3cc4ccccc4[nH]3)n3cc([C@@H](N)CC(C)C)nn3)CC2)n1	CTSL1 counter 51 (no result: M18AAP inhibitor)
C/C(=C\C(=O)c1ccc(Br)cc1)NCc1ccc(C)cc1	none
CCN1CCN(CCCNC(=O)c2ccc3c(c2)N(Cc2ccccc2)CCS3)CC1	CTSL1 counter 42
O=[N+]([O-])c1ccc(CSc2nc3ncc(Br)cc3[nH]2)cc1	none
C/C=C/C1=CC(=O)C[C@H](c2ccc(F)cc2)C1	none (no result: CTSL1 counter, M18AAP inhibitor)
CCOC(=O)c1cc(-c2csc(N/N=C/c3ccccc3Cl)n2)on1	AHR act 50
COc1ccc(Cl)cc1NC(=O)CN(C)C(=O)C1COc2ccccc2O1 (stereo unspecified)	none (no result: CTSL1 counter, M18AAP inhibitor)
Cc1cc(C)n2nc(N)c(N=Nc3ccccc3)c2n1	AHR act 60
Cc1onc(-c2ccccc2Cl)c1C(=O)Nc1cccc(S(=O)(=O)NC2=NCCC2)c1	none (no result: M18AAP inhibitor)
O=C1N=C(N2CCOCC2)S/C1=C\c1ccc(-c2ccccc2Cl)o1	AHR act 50 (no result: HDAC3 inhib)
CC(=NNc1nc2ccccc2s1)c1ncccn1	none (no result: CTSL1 counter, AHR act, M18AAP inhibitor, HDAC3 inhib)
COC(=O)C[C@H]1C=C[C@@H](NS(=O)(=O)c2ccccc2)[C@@H](CO)O1	none (no result: CTSL1 counter, FXN GAA850 act, AHR act, M18AAP inhibitor, HDAC3 inhib)
O=C(COc1cc(F)ccc1[N+](=O)[O-])NCCN1C(=O)CSC1=O	none (no result: CTSL1 counter, M18AAP inhibitor)
COc1ccccc1N/C=C/c1onc(C)c1[N+](=O)[O-]	AHR act 53.8
N#Cc1ccccc1NC(=O)C1SC(=Nc2ccccc2)C(C(=O)Nc2ccc(Cl)cc2)=C1N (stereo unspecified)	none
CN(C)c1ccc(/C=C/C=C2/SC(=S)N(c3ccccc3)C2=O)cc1	SENP1 FRET inh 72
COCCc1ccc(OC2(C)CCN(Cc3cccc(OC)c3OC)C2)cc1 (stereo unspecified)	none (no result: CTSL1 counter, AHR act, M18AAP inhibitor, HDAC3 inhib)
COC(=O)CSC1=NS(=O)(=O)c2ccccc21	HDAC3 inhib 54
O=C(CC[C@H]1O[C@@H](n2ccc(=O)[nH]c2=O)[C@H](O)[C@@H]1O)N[C@@H](Cc1ccccc1)C(=O)NCC1CCCCC1	none (no result: CTSL1 counter, FXN GAA850 act, AHR act, M18AAP inhibitor, HDAC3 inhib)
O=C1C2CC=CCC2C(=O)N1c1nccs1 (stereo unspecified)	none (no result: CTSL1 counter, AHR act, M18AAP inhibitor, HDAC3 inhib)
CCOC(=O)/C=C/C(=O)Nc1ccc(Oc2ccccc2)cc1	CTSL1 counter 31.3
COc1ccccc1NC(=O)c1cc2c(cc1Cl)N1CCCCCC1=NS2(=O)=O	none (no result: CTSL1 counter, M18AAP inhibitor)
COc1ccc2sc(-c3ccccc3OC)c(C#CC(C)(C)O)c2c1	none (no result: CTSL1 counter, M18AAP inhibitor)
CC(=O)c1c(C)[nH]c(C(=O)Nc2ccc(F)c(F)c2F)c1C	AHR act 62
O=C(c1cnn(C(=O)c2ccc(O)cc2)c1)c1ccccc1O	HDAC3 inhib 76 (no result: FXN GAA850 act, SENP1 FRET inh)
Cc1cc(C)nc(/N=C(\N)Nc2ccc3c(c2)OCCO3)n1	AHR act 72
Oc1nc(Nc2cccc(Cl)c2)sc1/C=C1\C=Nc2ccccc21	AHR act 117.4
O=C(Nc1cccc(-c2csc(Nc3ccc(Cl)cc3)n2)c1)c1cc([N+](=O)[O-])cc(C(F)(F)F)c1	AHR act 55.9 (no result: M18AAP inhibitor)
COC(=O)C(C)N(C#N)c1nc(NC(C)C)nc(SC)n1 (stereo unspecified)	CTSL1 counter 32.0
O=C(CNC1CCCCC1)Nc1ccc([N+](=O)[O-])cc1C(=O)Nc1ccccc1F	AHR act 47.5
CCCN1CCN(CCCNC(=O)c2ccc(CS(=O)c3ccccc3C)o2)CC1 (stereo unspecified)	none
CSc1cccc(Nc2ccc(S(=O)(=O)N3CCOCC3)cc2[N+](=O)[O-])c1	none (no result: CTSL1 counter, M18AAP inhibitor)
CCOC(=O)C(Cc1ccc(O)cc1)Nc1nc2ccccc2o1 (stereo unspecified)	none (no result: CTSL1 counter, AHR act, M18AAP inhibitor, HDAC3 inhib)
CC(=O)c1c(C)[nH]c(C(=O)Nc2ccccn2)c1C	AHR act 71
Cc1ccc(C(=O)N/C(=C/c2ccc(-c3ccc([N+](=O)[O-])cc3)o2)C(=O)NCCCN(C)C)cc1	none (no result: M18AAP inhibitor)
